The record followed here is ChEMBL document CHEMBL1158960, “Constituents of leguminous plants, XIII. New triterpenoid saponins from Wistaria brachybotrys” (J Nat Prod, 1991).

Molecules are shown by their SMILES. Bounds are passed on as bounds.

Common to all, as to format: cell-based
Series [1] has as its system Raji. Briefly: Inhibition of 12-O-tetradecanoylphorbol-13-acetate-induced EBV-early antigen activation in human Raji cells at 1000 molar ratio after 48 hrs relative to TPA. Further details: scale not given: the % may be the effect or the level left. The settings on record: human gammaherpesvirus 4. In short, it runs like this:
(§1)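 EBV-EA activation induced in Raji cells by TPA (20 ng = 32 pmol); test triterpenoid dosed as mol ratio to TPA. Results expressed relative to positive control set at 100%, averages of three determinations ± SD.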

Series [2] relates to Raji. Briefly: Inhibition of 12-O-tetradecanoylphorbol-13-acetate-induced EBV-early antigen activation in human Raji cells at 500 molar ratio after 48 hrs relative to TPA. The conditions noted are these: human gammaherpesvirus 4. In short, it runs like this: as §1
The test system of series [3] is Raji. Briefly: Inhibition of 12-O-tetradecanoylphorbol-13-acetate-induced EBV-early antigen activation in human Raji cells at 100 molar ratio after 48 hrs relative to TPA. The conditions noted are these: human gammaherpesvirus 4. More on the design: scale not given: the % may be the effect or the level left. The method in brief: as §1
Series [4] deals with Raji. The experiment in a line: Inhibition of 12-O-tetradecanoylphorbol-13-acetate-induced EBV-early antigen activation in human Raji cells at 10 molar ratio after 48 hrs relative to TPA. Further details: scale not given: the % may be the effect or the level left. The settings on record: human gammaherpesvirus 4. In short, it runs like this: as §1
The nature of series [5]: Cytotoxicity against human Raji cells assessed as cell viability at 1000 molar ratio. The conditions noted are these: read-out: Activity. In short, it runs like this: (§2)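 Raji cells exposed to TPA (20 ng = 32 pmol) together with test triterpenoid, dosed as mol ratio to TPA; viability of Raji cells recorded alongside EBV-EA assay, given as percentage.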
A short description of series [6]: Cytotoxicity against human Raji cells assessed as cell viability at 500 molar ratio. The conditions noted are these: read-out: Activity. The method in brief: as §2
Series [7] is described as follows: Cytotoxicity against human Raji cells assessed as cell viability at 100 molar ratio. The conditions noted are these: read-out: Activity. In short, it runs like this: as §2
Series [8] is described as follows: Cytotoxicity against human Raji cells assessed as cell viability at 10 molar ratio. The conditions noted are these: read-out: Activity. In short, it runs like this: as §2

As to `COC(=O)[C@H]1O[C@@H](O[C@H]2CC[C@@]3(C)[C@@H](CC[C@]4(C)[C@@H]3CC=C3[C@@H]5CC(C)(C)CC(=O)[C@]5(C)CC[C@]34C)[C@@]2(C)CO)[C@H](O[C@@H]2O[C@H](CO)[C@H](O)[C@H](O)[C@H]2O[C@@H]2O[C@@H](C)[C@H](O)[C@@H](O)[C@H]2O)[C@@H](O)[C@@H]1O` [DEHYDROSOYASAPONIN I], the Activity with Raji [1] was determined as 50.3%; with Raji [3], 88.5%; with Raji [4] it was 100%. In addition, the EBV-EA activation remaining (% of TPA control) in the series on Raji [2] was 67.8%. The viability at 1000 molar ratio in series [5] turned out to be 60%. Besides, in series [6], the viability at 500 molar ratio was above 80%. For the same compound, the viability at 100 molar ratio in series [7] is above 80%. For the same compound, the viability at 10 molar ratio in series [8] was above 80%.
Consider `COC(=O)[C@H]1O[C@@H](O[C@H]2CC[C@@]3(C)[C@@H](CC[C@]4(C)[C@@H]3CC=C3[C@@H]5CC(C)(C)CC(=O)[C@]5(C)CC[C@]34C)[C@@]2(C)CO)[C@H](O[C@@H]2OC[C@@H](O)[C@H](O)[C@H]2O[C@@H]2O[C@@H](C)[C@H](O)[C@@H](O)[C@H]2O)[C@@H](O)[C@@H]1O` [WISTARIASAPONIN D], for which the Activity was found to be 0% in the series on Raji [1], 86.1% in the series on Raji [3] and 92.8% in the series with Raji [4]. Further, the EBV-EA activation remaining (% of TPA control) in the series on Raji [2] amounted to 51%. Moreover, the viability at 1000 molar ratio in series [5] was 10%. In addition, the viability at 500 molar ratio in series [6] was above 80%. Further, the viability at 100 molar ratio in series [7] was above 80%. Moreover, the viability at 10 molar ratio in series [8] was above 80%.
Regarding `COC(=O)[C@H]1O[C@@H](O[C@H]2CC[C@@]3(C)[C@@H](CC[C@]4(C)[C@@H]3CC=C3[C@@H]5C[C@@](C)(C(=O)OC)C[C@@H](OC(C)=O)[C@]5(C)CC[C@]34C)[C@@]2(C)CO)[C@H](O[C@@H]2OC[C@@H](O)[C@H](O)[C@H]2O[C@@H]2O[C@@H](C)[C@H](O)[C@@H](O)[C@H]2O)[C@@H](O)[C@@H]1O` [WISTARIASAPONIN G], the EBV-EA activation remaining (% of TPA control) in the series with Raji [2] turned out to be 15.4%. The figures for the Activity with Raji [3] and in the series with Raji [4] were 62.6% and 79.7%, respectively. Moreover, in series [5], the viability at 1000 molar ratio worked out at 0%. Also, the viability at 500 molar ratio in series [6] was found to be 10%. Further, in series [7], the viability at 100 molar ratio was above 80%. For the same compound, in series [8], the viability at 10 molar ratio is above 80%.
`CC1(C)CC(=O)[C@]2(C)CC[C@]3(C)C(=CC[C@@H]4[C@@]5(C)CC[C@H](O)[C@](C)(CO)[C@@H]5CC[C@]43C)[C@@H]2C1` [SOYASAPOGENOL E]: the Activity in the series with Raji [1] is 0%; in the series with Raji [3], 43.9%; with Raji [4] it was 89.5%. Moreover, the EBV-EA activation remaining (% of TPA control) in the series on Raji [2] was determined as 0%. In addition, in series [5], the viability at 1000 molar ratio is above 80%. Moreover, in series [6], the viability at 500 molar ratio was above 80%. Moreover, in series [7], the viability at 100 molar ratio is above 80%. Besides, the viability at 10 molar ratio in series [8] is above 80%.
